14 compounds from ChEMBL document CHEMBL1208712, “Synthesis and anti-HCV activity of 3',4'-oxetane nucleosides” (Bioorg Med Chem Lett, 2010) can be followed below.

The nature of data set [1]: Inhibition of HCV NS5B polymerase after 30 mins. Further details: species or system Hepacivirus hominis.
Another data set concerns Hepatitis C virus. Put plainly: Antiviral activity against HCV 1a infected in human HB-1 cells assessed as inhibition of viral RNA replication after 24 hrs. The data set is classed as functional, organism-based, Hepacivirus hominis. The conditions noted are these: subtype 1a, HB1, 24 h.
Data set [2] can be described thus: Cytotoxicity against human HuH7 cells by MTS assay. The data set is classed as cell-based, Huh-7. In outline: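 Tested at concentrations up to 50.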
(In general: Tetrazolium assays rely on reduction of a dye to a coloured formazan, in cell work by metabolically active cells.)

Molecules are shown by their SMILES. pIC50, pKi: −log10 of the molar value.

Turning to `Nc1ccn([C@@H]2O[C@@]3(COP(=O)(O)OP(=O)(O)OP(=O)(O)O)CO[C@H]3[C@H]2F)c(=O)n1`, in data set [1], the pIC50 (commonly −log10 of the IC50, conventionally taken in molar units) is 4.51. Still for that read-out and setting: the same measure for `Nc1ccn([C@@H]2O[C@@]3(COP(=O)(O)OP(=O)(O)OP(=O)(O)O)CO[C@H]3[C@@H]2F)c(=O)n1`: 4.10; for `Nc1ccn([C@@H]2O[C@@]3(COP(=O)(O)OP(=O)(O)OP(=O)(O)O)CO[C@H]3C2(F)F)c(=O)n1`: 4.48. As for `C[C@@]1(F)[C@@H]2OC[C@]2(CO)O[C@H]1n1ccc(N)nc1=O`, in the data set with Hepatitis C virus, the EC90 (as a rule, the concentration needed for an effect of 90%) is more than 50 µM. Further, in data set [2], the CC50 (as a rule, the concentration that lowers cell viability or growth by half) was more than 50 µM.

For the compound `Nc1ccn([C@@H]2O[C@@]3(CO)CO[C@H]3[C@H]2F)c(=O)n1`, the EC90 in the data set on Hepatitis C virus was more than 50 µM. In data set [2], this compound had a CC50 of more than 50 µM. Regarding `Nc1ccn([C@@H]2O[C@@]3(CO)CO[C@H]3[C@@H]2F)c(=O)n1`, the EC90 in the data set with Hepatitis C virus is more than 50 µM. Moreover, the CC50 in data set [2] is more than 50 µM. Take `Nc1ccn([C@@H]2O[C@@]3(CO)CO[C@H]3C2(F)F)c(=O)n1`: in the data set on Hepatitis C virus, the EC90 is more than 50 µM. In data set [2], this compound had a CC50 of more than 50 µM. Regarding `CO[C@H]1[C@H](n2ccc(N)nc2=O)O[C@@]2(CO)CO[C@@H]12`, in the data set with Hepatitis C virus, the EC90 is more than 50 µM. Moreover, the CC50 in data set [2] was more than 50 µM. For the compound `Nc1ncnc2c1ncn2[C@@H]1O[C@@]2(CO)CO[C@H]2[C@H]1F`, the EC90 in the data set on Hepatitis C virus is more than 50 µM. In data set [2], this compound gave a 50% cytotoxic concentration (CC50) of more than 50 µM. With `C[C@@]1(F)[C@H](O)[C@@H](CO)O[C@H]1n1ccc(N)nc1=O`, the EC90 in the data set on Hepatitis C virus (read-out: EC90) is 4.6 µM. The same compound came in with a CC50 in data set [2] of more than 50 µM. As to `Nc1ccn([C@@H]2O[C@H](CO)[C@@H](O)[C@H]2F)c(=O)n1`, the EC90 in the data set with Hepatitis C virus was 5.21 µM. Also, the CC50 in data set [2] is more than 50 µM. For `Nc1ccn([C@@H]2O[C@H](CO)[C@@H](O)[C@@H]2F)c(=O)n1` the same measures were more than 50 µM and more than 50 µM. For `Nc1ccn([C@@H]2O[C@H](CO)[C@@H](O)C2(F)F)c(=O)n1` [GEMCITABINE] the same measures were less than 1 µM and less than 0.1 µM. `C[C@@]1(F)[C@H](O)[C@@H](COP(=O)(O)OP(=O)(O)OP(=O)(O)O)O[C@H]1n1ccc(N)nc1=O` [PSI-6130-TP]: in data set [1], the pIC50 was 5.27 and the pKi (as a rule, the Ki on a negative log10 scale, so that one unit is a factor of ten) was 7.23.
